Test results taken from the RNAGym collection of RNA variant scans (doi:10.1126/science.aae0568).
This sample holds only a part of the variants without activity.

B1: tRNA (parent)
chain: GUUCCGUUGGCGUAAUGGUAACGCGUCUCCCUCCUAAGGAGAAGACUGCGGGUUCGAGUCCCGUACGGAACG

Variants of: B1
Experiment: yeast fitness relative to wild type (ratio to wild type); higher = fitter; tRNA-Arg(CCU), competitive growth, 37 C, YPD
Procedure, shortened: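 Start and end populations of a pooled competition were compared by 100-nucleotide paired-end sequencing of gene amplicons. The Saccharomyces cerevisiae strains carried tRNA-Arg(CCU) gene variants at the native genomic locus, synthesised with a 3% per-site mutation rate at 69 sites, and competed in YPD at 37°C for 24 hours in six parallel replicates. Darwinian fitness relative to wild type was based on the change in genotype frequencies. Genotypes required ≥ 100 starting reads, and estimates < 0.5 were set to 0.5.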

Row | Variant | yeast fitness
1 | GUUCCGUUGGCGUAAUGGUAACGCGUUUCCCUCCUAAGGAGAAGACUGCGAGUUCGAGUCCCGUACGGAACG [C27U G51A] | 0.836
2 | GUACCGUUGGCGUAAUGGUAACGCGUCUUCCUCCUAAGGAGAAGACUGCGGGUUCGAGGCCCGUAUGGAACG [U3A C29U U59G C66U] | ≤ 0.5
3 | GUUCGGUUGGCGUAAUGGUAACACCUCUCCCUCCUAAGGAGAAGACUGUGGGUUCGAGUCCCGUACGGAACG [C5G G23A G25C C49U] | 0.544
4 | GUUCCGUUGGCGUAAUGGUAACGCGUCUCCCUCCUAAGGAGAAGACUGCGCGUUCGAGUCCCGUUCGGAACG [G51C A65U] | 0.597
5 | GUUCCGUUGGCGUAAUGGUAUCGCGUCUCUCUCCUAAGCAGAGGAGUGCGGGUACGAGUCCGGUACGGAACG [A21U C30U G39C A43G C46G U54A C62G] | ≤ 0.5
6 | GUUCCGUUGGCGUAAUGGUAACGCGUCUCCCUCCUAAGGAGAAGACUGCGGCCUCGAGUCCCGUACCGAACG [G52C U53C G67C] | ≤ 0.5
7 | GUUCCGUUGGUGUAAUGGUAACGCGUCUCCCUCCUAAGGAGAAGCCUGCGAGUUCGAGUCCCGUACGGAACG [C11U A45C G51A] | 0.611
8 | GUUCCGUUGGCGUAAUGGUAAUGCGUCUCCCUCCUAAGGAGAAGACUGCGGGUUCGAGUCCGGUACGGAACG [C22U C62G] | 0.778
9 | GUUCCGUUGGCGUAAUGGUAACGCGUCUCCCUCCUAAGGAAAAGACUGCGGGUUCCAGUCCCACACCGAACG [G41A G56C G63A U64C G67C] | ≤ 0.5
10 | GUUCCGUUGGCGUAAUGGUACCGCGUCUCCCUCCUAAGGAGAAGACUGCGGGUUCGAGUCCUGUCCGGAACG [A21C C62U A65C] | 0.654
11 | GUUCCGUUGGCGUAAUGGUAACGGGUCUCCGUCCUAAGGAGAAGACUGCGAGUUCGAGUCCCGUACGGAACG [C24G C31G G51A] | ≤ 0.5
12 | GUUCCGUUGGCGUAAUGGUAACGCGUCUCCCUCCUAAGGGGAAGACUGCGGGUUCGACUCCCGUACGGAACG [A40G G58C] | 1.05
13 | GUUCCGUUGGGGUAAUGGUAACGUGUCUCCGUUCUAAGGAGAUGACUGCGGGUUCGAGUCCCGUACGGAACG [C11G C24U C31G C33U A43U] | ≤ 0.5
14 | GUUCCGUUGGCGUAAUGGUAACGGGUCUCCCUCCGAAGGAGAAGCCUGCGGGUUCGAGUCCCGUACGGAACG [C24G U35G A45C] | ≤ 0.5
15 | GUUCCGUGGGCGUAAUGGUAACGCGUCUCCCUCCUAAGGAGAAGACUGCGCGUUCGAGUACCGUACGGAACG [U8G G51C C60A] | ≤ 0.5
16 | GCUCGGUUGGCGUAAUGGUAACGCGUCUCGCUCCUAAGGAGAAAACUGCGGGUUCGAGUCCCGUACGGAACG [U2C C5G C30G G44A] | ≤ 0.5
17 | GUUCCGUUGGCGUAAUCGUAACGCGUCUCCCUCCUACGGAGAAGUCUGCGGGUUCGAGUCCCGUACGGAACG [G17C A37C A45U] | 0.659
18 | GUUCCGUUGGCGUAAUAGAAACACGUCUCCUUCAUAAGGAGAUGACUGCGGGUUCGAGUCCCGUACGGAACG [G17A U19A G23A C31U C34A A43U] | ≤ 0.5
19 | GUUCCGUUGGCGUAAUGGUAACGCGUGUCCCUCCUAGGGAGAAGACUGCGGUUUCGAGUCUCGUACAGAACG [C27G A37G G52U C61U G67A] | ≤ 0.5

Row | Variant | yeast fitness
20 | GUUCCGUCGGCGUAAUGGUAACGUGUCUCCCUCCUAAGGAGAAGACUGCGGGUUCGAGUCCCGUACGGAACG [U8C C24U] | 0.945
21 | GUUCCGAUGCCGUAAUGGUAAUGCGUGUCCCUCCUAAGGAGAAGACUGCUGGUUCGAGUCCCGUAUGGAACG [U7A G10C C22U C27G G50U C66U] | ≤ 0.5
22 | GUUUCGUGGGCAUAAUGGUAACGCGUCUCCCUCCUAAGGAGAAGACUGCGGGUGCGAGUCCCGUACGGAACG [C4U U8G G12A U54G] | ≤ 0.5
23 | GUUCCGUUGGCGGAAUGGUAACGAGUCUCCCUCCUAAGGAGAAGGCUGCGGGUUCGAGUCCCGUACGGAACG [U13G C24A A45G] | ≤ 0.5
24 | GUUCCGUUGGCGUAAUAGUAACGCGUCUCCCUCCUAAGGAGAAGCCUGCGGGUUCGAGUCCCCUAUGGAACG [G17A A45C G63C C66U] | ≤ 0.5
25 | GUUCCGUUAGCGUAAUGGUAACGCGUCUCCCUCCUAAGGAGAAGCGUGCGGGUUCGUGUCCCGUACGGAACG [G9A A45C C46G A57U] | ≤ 0.5
26 | GUUCCGUUGGCGUAAUGGUAAAGCGUCUCCCUACUAAGGAGAAGACUGCGGGUUCGAGUCCCGUACGGAACG [C22A C33A] | 0.718
27 | GUUCCGUUGGCGGAAUGGUAACGCGUCUCCCUCCUAAGGAGAAGACUGCGGGUUCGAGUCCCGUACGGAGCG [U13G A70G] | 0.831
28 | GUUCCGUAGGUGUAAUGGUAACGCCUCUCCCUCCUAAGCAGAAGACUGCGGGUUUGAGUCCCGUACGGAACG [U8A C11U G25C G39C C55U] | ≤ 0.5
29 | GCUCCGUUGGCGUAAUGGUAACGCGUCUCCCUCCUAAGGAGAUGACUGCAGGUGCGAGUCCCGUACGCAACG [U2C A43U G50A U54G G68C] | ≤ 0.5
30 | GGUCCGUUGGCGUAAUGGUAACGCGUCUCCCUCCUAAGGAGAAGACUGCGGGUUCGAGUCCGGUACGGAUCG [U2G C62G A70U] | 0.822
31 | GUUCCCUUGGCGUAAUGGUAACGCGUCUCCCUCCUAAGGAGAAGACUGCGGGUUCGAGUCCCGUAUGGAACG [G6C C66U] | 1.01
32 | GUUCUGUUGGCGUAUUGGUAACGCGUCUCCCUCCUAAGGAGAAGACUGCGCGUUCGAGUCGGGUACGGAACG [C5U A15U G51C C61G C62G] | 0.776
33 | GUUCCGUUGGCGUAAUGGUAACGCGUCUCCCUCCAAAGGAGAAGGCUGCGGGUUCGAGUCCCGUACGGAACG [U35A A45G] | 0.759
34 | GUUCCGUUGGCGUAAUGGUAACGCGUCUUCCUCCUCAGGAGAAGUCUGCGGGUCCGAGUCCCGUACGGAACG [C29U A36C A45U U54C] | ≤ 0.5
35 | GUUCCGUUGGCGUAAUGGUAACGCGUCUGCCUCCUAAGGAGGAGAAUGCGGGUUCGCGUCCCGUACGGAACG [C29G A42G C46A A57C] | ≤ 0.5
36 | GCUCCGUUCGCGUAAUGGUAACGCGUCCCCCUCCUAAGGAGAAGACUGCCGGUUCGCGUCCCGUACGGUACG [U2C G9C U28C G50C A57C A69U] | ≤ 0.5
37 | GUUUCGUUGGCGUAAUGGUAACGCGUCUCCCUCCUAAGGAGAAGACUGCGGGUUCGACUCCCGAACGGAACG [C4U G58C U64A] | 0.848
38 | GUUCCGUUGGAGUAAUGGUAACGCGUCUCCCUCCUAAGGAGAAGACUGCGGGUUCGAGUCGCGUCCGGAACG [C11A C61G A65C] | 0.567
